Results reported in ChEMBL document CHEMBL3272012, “5-(Tetradecyloxy)-2-furancarboxylic acid and related hypolipidemic fatty acid-like alkyloxyarylcarboxylic acids” (J Med Chem, 1977).
Blank lines part the entries; values can stand above or below the compound they belong to.

What was measured:
[1] = test system: Rattus norvegicus; test: Increase in cholesterol level in Wistar rat liver at 470 umol/kg/day administered through diet for 4 days; type: ADME, organism-based; details: in vivo, po, 96 h
[2] = test system: Rattus norvegicus; test: Hypolipidemic activity in Wistar rat assessed as reduction in plasma cholesterol level at 428 umol/kg/day administered through diet for 10 days; type: functional; details: 240 h
How it was run: (§1)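 Young male Wistar rats, 170-190 g initial weight, groups of six, given compound mixed thoroughly into Purina Lab Chow ad libitum for 4 or 10 days as stated. Daily dose calculated from food consumption and body weight. Bled by cardiac puncture at end of treatment; plasma cholesterol measured by automated procedure. Expressed as percent reduction versus simultaneous untreated control group; Student's t test.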

[3] = test system: Rattus norvegicus; test: Hypolipidemic activity in Wistar rat assessed as reduction in plasma triglyceride level at 428 umol/kg/day administered through diet for 10 days; type: functional; details: 240 h
[4] = test system: Rattus norvegicus; test: Increase in liver weight in Wistar rat at 470 umol/kg/day administered through diet for 4 days; type: ADME, organism-based; details: in vivo, po, 96 h
[5] = test system: Rattus norvegicus; test: Hypolipidemic activity in Wistar rat assessed as reduction in plasma triglyceride level at 470 umol/kg/day administered through diet for 4 days; type: functional; details: 96 h
[6] = test system: Rattus norvegicus; test: Hypolipidemic activity in Wistar rat assessed as reduction in plasma cholesterol level at 470 umol/kg/day administered through diet for 4 days; type: functional; details: 96 h; how it was run: as §1
[7] = test system: Rattus norvegicus; test: Hypolipidemic activity in Wistar rat assessed as reduction in plasma cholesterol level at 511 umol/kg/day administered through diet for 10 days; type: functional; details: 240 h; how it was run: as §1
[8] = test system: Rattus norvegicus; test: Increase in liver weight in Wistar rat at 149 umol/kg/day administered through diet for 10 days; type: ADME, organism-based; details: in vivo, po, 240 h
[9] = test system: Rattus norvegicus; test: Hypolipidemic activity in Wistar rat assessed as reduction in plasma cholesterol level at 407 umol/kg/day administered through diet for 4 days; type: functional; details: 96 h
How it was run: (§2)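 Young male Wistar rats, 170-190 g at start, in groups of six, given compound mixed into Purina Lab Chow ad libitum for 4 or 10 days as stated. Daily dose was calculated from food consumption and body weight. Plasma was taken by cardiac puncture at the end and cholesterol measured by automated procedure. Results are % reduction versus a concurrent untreated control group, with Student's t test.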

[10] = test system: Rattus norvegicus; test: Increase in cholesterol level in Wistar rat liver at 149 umol/kg/day administered through diet for 10 days; type: ADME, organism-based; details: in vivo, po, 240 h
[11] = test system: Rattus norvegicus; test: Hypolipidemic activity in Wistar rat assessed as reduction in plasma cholesterol level at 149 umol/kg/day administered through diet for 10 days; type: functional; details: 240 h; how it was run: as §2
[12] = test system: Rattus norvegicus; test: Increase in cholesterol level in Wistar rat liver at 407 umol/kg/day administered through diet for 4 days; type: ADME, organism-based; details: in vivo, po, 96 h
[13] = test system: Rattus norvegicus; test: Hypolipidemic activity in Wistar rat assessed as reduction in plasma cholesterol level at 275 umol/kg/day administered through diet for 10 days; type: functional; details: 240 h; how it was run: as §2
[14] = test system: Rattus norvegicus; test: Increase in liver weight in Wistar rat at 407 umol/kg/day administered through diet for 4 days; type: ADME, organism-based; details: in vivo, po, 96 h
[15] = test system: Rattus norvegicus; test: Increase in cholesterol level in Wistar rat liver at 275 umol/kg/day administered through diet for 10 days; type: ADME, organism-based; details: in vivo, po, 240 h
[16] = test system: Rattus norvegicus; test: Increase in cholesterol level in Wistar rat liver at 511 umol/kg/day administered through diet for 10 days; type: ADME, organism-based; details: in vivo, po, 240 h
[17] = test system: Rattus norvegicus; test: Increase in liver weight in Wistar rat at 511 umol/kg/day administered through diet for 10 days; type: ADME, organism-based; details: in vivo, po, 240 h
[18] = test system: Rattus norvegicus; test: Hypolipidemic activity in Wistar rat assessed as reduction in plasma triglyceride level at 149 umol/kg/day administered through diet for 10 days; type: functional; details: 240 h, read-out: INH
How it was run: (§3)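 Young male Wistar rats, 170-190 g initial weight, six per group, fed drug mixed thoroughly into Purina Lab Chow ad libitum for the stated days; daily dose calculated from food consumption and body weight. Bled by cardiac puncture at end; plasma cholesterol and triglycerides by automated procedures, expressed as percent reduction versus simultaneous untreated controls; Student's t test.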

[19] = test system: Rattus norvegicus; test: Hypolipidemic activity in Wistar rat assessed as reduction in plasma triglyceride level at 275 umol/kg/day administered through diet for 10 days; type: functional; details: 240 h; how it was run: as §3
[20] = test system: Rattus norvegicus; test: Increase in liver weight in Wistar rat at 275 umol/kg/day administered through diet for 10 days; type: ADME, organism-based; details: in vivo, po, 240 h
[21] = test system: Rattus norvegicus; test: Hypolipidemic activity in Wistar rat assessed as reduction in plasma triglyceride level at 407 umol/kg/day administered through diet for 4 days; type: functional; details: 96 h
[22] = test system: Rattus norvegicus; test: Hypolipidemic activity in Wistar rat assessed as reduction in plasma triglyceride level at 511 umol/kg/day administered through diet for 10 days; type: functional; details: 240 h
[23] = test system: Rattus norvegicus; test: Hypolipidemic activity in Wistar rat assessed as reduction in plasma cholesterol level at 445 umol/kg/day administered through diet; type: functional
How it was run: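 Young male Wistar rats (170-190 g initial weight) in groups of six, fed test compound admixed to Purina Lab Chow ad libitum. Actual daily dose derived from recorded food intake and body weight. Cardiac puncture blood taken at end of treatment; plasma cholesterol determined by automated method. Percent reduction from concurrently run untreated controls, significance by Student's t test.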

[24] = test system: Rattus norvegicus; test: Increase in liver weight in Wistar rat at 445 umol/kg/day administered through diet; type: ADME, organism-based; details: in vivo, po
[25] = test system: Rattus norvegicus; test: Hypolipidemic activity in Wistar rat assessed as reduction in plasma triglyceride level at 98 umol/kg/day administered through diet for 4 days; type: functional; details: 96 h
[26] = test system: Rattus norvegicus; test: Increase in liver weight in Wistar rat at 98 umol/kg/day administered through diet for 4 days; type: ADME, organism-based; details: in vivo, po, 96 h
[27] = test system: Rattus norvegicus; test: Hypolipidemic activity in Wistar rat assessed as reduction in plasma triglyceride level at 201 umol/kg/day administered through diet for 4 days; type: functional; details: 96 h; how it was run: as §3
[28] = test system: Rattus norvegicus; test: Increase in cholesterol level in Wistar rat liver at 445 umol/kg/day administered through diet; type: ADME, organism-based; details: in vivo, po
[29] = test system: Rattus norvegicus; test: Increase in liver weight in Wistar rat at 201 umol/kg/day administered through diet for 4 days; type: ADME, organism-based; details: in vivo, po, 96 h
[30] = test system: Rattus norvegicus; test: Hypolipidemic activity in Wistar rat assessed as reduction in plasma triglyceride level at 445 umol/kg/day administered through diet; type: functional
[31] = test system: Rattus norvegicus; test: Increase in cholesterol level in Wistar rat liver at 98 umol/kg/day administered through diet for 4 days; type: ADME, organism-based; details: in vivo, po, 96 h
[32] = test system: Rattus norvegicus; test: Increase in cholesterol level in Wistar rat liver at 201 umol/kg/day administered through diet for 4 days; type: ADME, organism-based; details: in vivo, po, 96 h
[33] = test system: Rattus norvegicus; test: Hypolipidemic activity in Wistar rat assessed as reduction in plasma cholesterol level at 98 umol/kg/day administered through diet for 4 days; type: functional; details: 96 h; how it was run: as §3
[34] = test system: Rattus norvegicus; test: Hypolipidemic activity in Wistar rat assessed as reduction in plasma cholesterol level at 201 umol/kg/day administered through diet for 4 days; type: functional; details: 96 h; how it was run: as §2
[35] = test system: Rattus norvegicus; test: Hypolipidemic activity in Wistar rat assessed as reduction in plasma triglyceride level at 439 umol/kg/day administered through diet for 10 days; type: functional; details: 240 h
How it was run: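 Young male Wistar rats (initial weight 170-190 g), groups of six, fed compound mixed into Purina Lab Chow ad libitum for 4 or 10 days; daily dose calculated from food consumption and body weight. Bled by cardiac puncture; plasma cholesterol and triglycerides by automated procedures; percent reduction versus simultaneous untreated controls, Student's t test.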

[36] = test system: Rattus norvegicus; test: Hypolipidemic activity in Wistar rat assessed as reduction in plasma triglyceride level at 461 umol/kg/day administered through diet for 4 days; type: functional; details: 96 h
[37] = test system: Rattus norvegicus; test: Increase in cholesterol level in Wistar rat liver at 461 umol/kg/day administered through diet for 4 days; type: ADME, organism-based; details: in vivo, po, 96 h
[38] = test system: Rattus norvegicus; test: Increase in liver weight in Wistar rat at 439 umol/kg/day administered through diet for 10 days; type: ADME, organism-based; details: in vivo, po, 240 h
How it was run: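 Male Wistar rats (170-190 g initial), groups of six, dosed via diet ad libitum for 4 or 10 days, daily dose from food consumption. Liver wet weight measured, expressed as g/100 g final body weight, compared with untreated controls run simultaneously.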

[39] = test system: Rattus norvegicus; test: Increase in cholesterol level in Wistar rat liver at 439 umol/kg/day administered through diet for 10 days; type: ADME, organism-based; details: in vivo, po, 240 h
[40] = test system: Rattus norvegicus; test: Hypolipidemic activity in Wistar rat assessed as reduction in plasma cholesterol level at 439 umol/kg/day administered through diet for 10 days; type: functional; details: 240 h; how it was run: as §1
[41] = test system: Rattus norvegicus; test: Increase in cholesterol level in Wistar rat liver at 392 umol/kg/day administered through diet for 10 days; type: ADME, organism-based; details: in vivo, po, 240 h
[42] = test system: Rattus norvegicus; test: Hypolipidemic activity in Wistar rat assessed as reduction in plasma cholesterol level at 461 umol/kg/day administered through diet for 4 days; type: functional; details: 96 h; how it was run: as §1
[43] = test system: Rattus norvegicus; test: Hypolipidemic activity in Wistar rat assessed as reduction in plasma triglyceride level at 392 umol/kg/day administered through diet for 10 days; type: functional; details: 240 h
How it was run: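 Young male Wistar rats (170-190 g initial weight), groups of six, fed test compound mixed into Purina Lab Chow ad libitum; daily dose calculated from food consumption and body weight. Bled by cardiac puncture at end of treatment; plasma triglycerides measured by automated procedure. Results given as percent reduction versus a simultaneous untreated control group, with significance by Student's t test.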

[44] = test system: Rattus norvegicus; test: Increase in liver weight in Wistar rat at 392 umol/kg/day administered through diet for 10 days; type: ADME, organism-based; details: in vivo, po, 240 h
[45] = test system: Rattus norvegicus; test: Increase in liver weight in Wistar rat at 461 umol/kg/day administered through diet for 4 days; type: ADME, organism-based; details: in vivo, po, 96 h
[46] = test system: Rattus norvegicus; test: Hypolipidemic activity in Wistar rat assessed as reduction in plasma cholesterol level at 392 umol/kg/day administered through diet for 10 days; type: functional; details: 240 h; how it was run: as §2

Activity [1]: 22%
Activity [4]: 22%
Structure (SMILES): CCCCCCCCCCCCOc1ccc(C(=O)O)cc1
inhibition in vivo at 428 µmol/kg [2]: 16%
inhibition in vivo at 428 µmol/kg [3]: 31%
inhibition in vivo at 470 µmol/kg [5]: 58%
inhibition in vivo at 470 µmol/kg [6]: 33%

Activity [8]: 7%
Activity [10]: 7%
Activity [12]: 1%
Activity [14]: 14%
Activity [15]: 4%
Activity [16]: 2%
Activity [17]: 19%
Activity [20]: 20%
Structure (SMILES): CCCCCCCCCCCCCCOc1ccc(C(=O)O)cc1
inhibition in vivo at 511 µmol/kg [7]: 24%
inhibition in vivo at 407 µmol/kg [9]: 31%
inhibition in vivo at 149 µmol/kg [11]: 16%
inhibition in vivo at 275 µmol/kg [13]: 33%
inhibition in vivo at 149 µmol/kg [18]: 49%
inhibition in vivo at 275 µmol/kg [19]: 46%
inhibition in vivo at 407 µmol/kg [21]: 39%
inhibition in vivo at 511 µmol/kg [22]: 36%

Activity [24]: 7%
Activity [26]: 0%
Activity [28]: 12%
Activity [29]: 0%
Activity [31]: 0%
Activity [32]: 12%
Structure (SMILES): CCCCCCCCCCCCCCOc1ccc(C(=O)OC)cc1
inhibition in vivo at 445 µmol/kg [23]: 6%
inhibition in vivo at 98 µmol/kg [25]: 72%
inhibition in vivo at 201 µmol/kg [27]: 70%
inhibition in vivo at 445 µmol/kg [30]: 49%
inhibition in vivo at 98 µmol/kg [33]: 27%
inhibition in vivo at 201 µmol/kg [34]: 23%

Activity [37]: 20%
Activity [38]: 10%
Activity [39]: 3%
Activity [41]: 0%
Activity [44]: 2%
Activity [45]: 16%
Structure (SMILES): CCCCCCCCCCCCCCOc1ccc(C(=O)OCC)cc1
inhibition in vivo at 439 µmol/kg [35]: 54%
inhibition in vivo at 461 µmol/kg [36]: 42%
inhibition in vivo at 439 µmol/kg [40]: 24%
inhibition in vivo at 461 µmol/kg [42]: 23%
inhibition in vivo at 392 µmol/kg [43]: 61%
inhibition in vivo at 392 µmol/kg [46]: 33%
